Key:
cells = settings: Homo sapiens, T-cell
[1] = target: Tyrosine-protein kinase Lyn (Homo sapiens) (UniProt P07948); assay: Inhibition of Lyn at 1 uM
In short: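 Single-point screen within a 108-kinase selectivity panel. Each kinase was tested with inhibitor at 0.1 and 1.0 micromolar, and activity was recorded as percent inhibition.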

[2] = target: Cyclin-dependent kinase 7/ cyclin H (Homo sapiens) (UniProt P51946+P50613); assay: Inhibition of CDK7/cyclin H/MAT1 at 0.1 uM; values are per cent of control
[3] = target: Tyrosine-protein kinase CSK (Homo sapiens) (UniProt P41240); assay: Inhibition of CSK at 1 uM; values are per cent of control
[4] = target: Hepatocyte growth factor receptor (Homo sapiens) (UniProt P08581); assay: Inhibition of Met at 0.1 uM; values are per cent of control
[5] = target: T1, Interleukin-1 receptor-associated kinase 4 (Homo sapiens) (UniProt Q9NWZ3); assay: Inhibition of IRAK4 at 1 uM
T1 sequence (whole entry): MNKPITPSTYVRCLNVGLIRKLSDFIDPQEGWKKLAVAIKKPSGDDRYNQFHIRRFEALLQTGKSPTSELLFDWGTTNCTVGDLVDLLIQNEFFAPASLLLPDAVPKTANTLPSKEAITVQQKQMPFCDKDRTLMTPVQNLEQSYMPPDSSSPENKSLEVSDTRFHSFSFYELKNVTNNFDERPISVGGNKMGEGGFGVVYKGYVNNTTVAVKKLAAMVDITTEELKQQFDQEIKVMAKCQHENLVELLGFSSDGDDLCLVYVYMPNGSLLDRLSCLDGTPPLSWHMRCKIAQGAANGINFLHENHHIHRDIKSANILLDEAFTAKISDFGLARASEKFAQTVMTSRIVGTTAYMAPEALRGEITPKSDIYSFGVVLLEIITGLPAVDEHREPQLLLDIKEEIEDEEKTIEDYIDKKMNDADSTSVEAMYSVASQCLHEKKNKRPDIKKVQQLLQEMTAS
In short: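 Single-point profiling in a panel of 108 kinases. Each selected inhibitor was tested at two concentrations, 0.1 and 1.0 micromolar. Values are reported as inhibition at each concentration.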

[6] = target: T2, Tyrosine-protein kinase ZAP-70 (Homo sapiens) (UniProt P43403); assay: Inhibition of ZAP70 at 1 uM; values are per cent of control
T2 sequence (whole entry): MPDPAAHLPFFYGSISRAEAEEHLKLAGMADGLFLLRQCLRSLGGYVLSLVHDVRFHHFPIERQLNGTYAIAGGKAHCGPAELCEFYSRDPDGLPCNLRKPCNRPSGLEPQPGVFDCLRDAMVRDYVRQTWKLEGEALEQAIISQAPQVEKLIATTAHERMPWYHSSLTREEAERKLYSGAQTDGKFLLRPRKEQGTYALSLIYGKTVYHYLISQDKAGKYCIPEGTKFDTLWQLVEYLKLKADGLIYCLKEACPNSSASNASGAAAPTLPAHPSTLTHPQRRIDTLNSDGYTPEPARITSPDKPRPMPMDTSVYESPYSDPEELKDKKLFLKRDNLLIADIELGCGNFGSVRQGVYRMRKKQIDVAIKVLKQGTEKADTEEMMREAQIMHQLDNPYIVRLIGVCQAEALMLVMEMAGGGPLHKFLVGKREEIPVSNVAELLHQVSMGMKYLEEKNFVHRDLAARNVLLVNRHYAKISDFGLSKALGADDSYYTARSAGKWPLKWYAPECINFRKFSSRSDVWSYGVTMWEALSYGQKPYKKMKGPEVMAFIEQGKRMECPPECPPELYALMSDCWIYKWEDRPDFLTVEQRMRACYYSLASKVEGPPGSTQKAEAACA

[7] = target: Tyrosine-protein kinase HCK (Homo sapiens) (UniProt P08631); assay: Inhibition of Hck at 1 uM; values are per cent of control
[8] = target: RAF proto-oncogene serine/threonine-protein kinase (Homo sapiens) (UniProt P04049); assay: Inhibition of c-RAF at 1 uM; values are per cent of control
[9] = target: High affinity nerve growth factor receptor (Homo sapiens) (UniProt P04629); assay: Inhibition of TrkA at 0.1 uM; values are per cent of control
[10] = target: T3, cGMP-dependent protein kinase 1 (Homo sapiens) (UniProt Q13976); assay: Inhibition of PKG1beta at 1 uM; values are per cent of control
T3 sequence (whole entry): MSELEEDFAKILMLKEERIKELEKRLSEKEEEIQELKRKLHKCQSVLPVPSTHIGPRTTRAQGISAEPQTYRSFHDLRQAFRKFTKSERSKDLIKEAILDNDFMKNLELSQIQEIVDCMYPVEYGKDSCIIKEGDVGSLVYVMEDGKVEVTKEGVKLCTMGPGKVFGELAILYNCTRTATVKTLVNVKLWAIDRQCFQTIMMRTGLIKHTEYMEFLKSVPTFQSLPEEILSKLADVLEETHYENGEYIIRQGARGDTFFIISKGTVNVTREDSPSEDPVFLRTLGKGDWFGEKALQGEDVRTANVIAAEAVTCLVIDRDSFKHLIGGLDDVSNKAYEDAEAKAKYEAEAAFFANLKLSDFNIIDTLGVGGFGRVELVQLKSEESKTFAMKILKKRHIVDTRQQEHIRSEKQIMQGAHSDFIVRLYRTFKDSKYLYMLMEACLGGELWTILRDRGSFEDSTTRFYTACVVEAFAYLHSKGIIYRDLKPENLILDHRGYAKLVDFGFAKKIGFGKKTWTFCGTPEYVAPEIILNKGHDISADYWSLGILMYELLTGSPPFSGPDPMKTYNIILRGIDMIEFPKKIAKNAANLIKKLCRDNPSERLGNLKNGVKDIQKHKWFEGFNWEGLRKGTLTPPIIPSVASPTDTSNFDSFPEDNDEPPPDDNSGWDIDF

[11] = target: Cyclin-dependent kinase 5/CDK5 activator 1 (Homo sapiens) (UniProt Q00535+Q15078); assay: Inhibition of CDK5/p35 at 1 uM; values are per cent of control
[12] = target: LIM domain kinase 1 (Homo sapiens) (UniProt P53667); assay: Inhibition of LIMK1 at 0.1 uM; values are per cent of control
[13] = target: Protein-tyrosine kinase 2-beta (Homo sapiens) (UniProt Q14289); assay: Inhibition of Pyk2 at 1 uM; values are per cent of control
[14] = target: Tyrosine-protein kinase SYK (Homo sapiens) (UniProt P43405); assay: Inhibition of Syk at 0.1 uM; values are per cent of control

Chain of Hepatocyte growth factor receptor (Homo sapiens) (P08581 whole entry): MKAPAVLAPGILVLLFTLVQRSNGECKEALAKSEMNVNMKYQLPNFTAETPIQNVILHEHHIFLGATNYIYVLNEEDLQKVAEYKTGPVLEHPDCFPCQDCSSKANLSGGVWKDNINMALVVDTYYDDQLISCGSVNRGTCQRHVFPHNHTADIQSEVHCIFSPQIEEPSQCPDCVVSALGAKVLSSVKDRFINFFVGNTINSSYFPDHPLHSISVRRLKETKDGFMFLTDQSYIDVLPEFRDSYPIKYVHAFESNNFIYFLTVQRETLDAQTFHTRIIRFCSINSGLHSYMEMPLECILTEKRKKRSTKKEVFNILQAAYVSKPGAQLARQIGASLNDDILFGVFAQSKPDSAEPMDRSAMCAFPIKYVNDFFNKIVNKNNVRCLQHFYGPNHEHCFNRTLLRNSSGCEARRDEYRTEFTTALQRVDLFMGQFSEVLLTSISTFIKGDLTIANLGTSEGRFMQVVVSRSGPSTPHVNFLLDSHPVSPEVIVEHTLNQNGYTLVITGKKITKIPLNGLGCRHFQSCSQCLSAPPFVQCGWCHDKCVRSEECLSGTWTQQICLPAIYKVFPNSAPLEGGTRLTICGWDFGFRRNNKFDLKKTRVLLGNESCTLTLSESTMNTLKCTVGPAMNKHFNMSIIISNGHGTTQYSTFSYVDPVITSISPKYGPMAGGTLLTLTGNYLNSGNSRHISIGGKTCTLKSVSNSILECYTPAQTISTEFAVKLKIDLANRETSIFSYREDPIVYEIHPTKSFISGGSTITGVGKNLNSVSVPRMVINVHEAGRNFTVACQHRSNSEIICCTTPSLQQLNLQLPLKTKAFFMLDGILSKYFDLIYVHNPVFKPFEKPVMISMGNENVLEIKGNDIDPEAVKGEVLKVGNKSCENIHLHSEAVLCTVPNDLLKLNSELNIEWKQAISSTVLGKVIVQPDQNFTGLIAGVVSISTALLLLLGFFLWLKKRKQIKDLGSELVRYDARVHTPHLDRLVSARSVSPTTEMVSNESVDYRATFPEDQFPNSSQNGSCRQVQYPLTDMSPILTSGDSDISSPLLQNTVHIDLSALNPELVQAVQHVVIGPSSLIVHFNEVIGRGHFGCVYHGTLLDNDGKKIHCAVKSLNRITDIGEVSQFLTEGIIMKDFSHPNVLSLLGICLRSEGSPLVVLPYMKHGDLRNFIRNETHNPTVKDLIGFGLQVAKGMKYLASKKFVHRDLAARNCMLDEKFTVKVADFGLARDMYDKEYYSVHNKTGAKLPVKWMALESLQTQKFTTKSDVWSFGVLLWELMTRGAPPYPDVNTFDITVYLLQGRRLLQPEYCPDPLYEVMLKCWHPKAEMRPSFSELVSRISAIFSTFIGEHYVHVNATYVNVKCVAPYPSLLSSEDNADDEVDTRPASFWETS
Chain of Tyrosine-protein kinase CSK (Homo sapiens) (P41240 2-450 limits assumed): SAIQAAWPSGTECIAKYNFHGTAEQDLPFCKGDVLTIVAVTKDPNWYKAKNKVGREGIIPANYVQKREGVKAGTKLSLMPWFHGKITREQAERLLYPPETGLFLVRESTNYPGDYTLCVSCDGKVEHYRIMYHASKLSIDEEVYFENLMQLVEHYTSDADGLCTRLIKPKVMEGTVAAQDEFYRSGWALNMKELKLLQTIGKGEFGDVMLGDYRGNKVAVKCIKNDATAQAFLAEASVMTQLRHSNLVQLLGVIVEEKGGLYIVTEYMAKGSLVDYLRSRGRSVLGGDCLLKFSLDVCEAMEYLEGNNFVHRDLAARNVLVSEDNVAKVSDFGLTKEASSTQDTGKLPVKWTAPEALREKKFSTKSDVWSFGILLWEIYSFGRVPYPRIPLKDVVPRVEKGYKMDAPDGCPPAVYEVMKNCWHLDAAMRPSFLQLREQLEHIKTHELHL
Chain of LIM domain kinase 1 (Homo sapiens) (P53667 whole entry, looked up, the tested form may be a part): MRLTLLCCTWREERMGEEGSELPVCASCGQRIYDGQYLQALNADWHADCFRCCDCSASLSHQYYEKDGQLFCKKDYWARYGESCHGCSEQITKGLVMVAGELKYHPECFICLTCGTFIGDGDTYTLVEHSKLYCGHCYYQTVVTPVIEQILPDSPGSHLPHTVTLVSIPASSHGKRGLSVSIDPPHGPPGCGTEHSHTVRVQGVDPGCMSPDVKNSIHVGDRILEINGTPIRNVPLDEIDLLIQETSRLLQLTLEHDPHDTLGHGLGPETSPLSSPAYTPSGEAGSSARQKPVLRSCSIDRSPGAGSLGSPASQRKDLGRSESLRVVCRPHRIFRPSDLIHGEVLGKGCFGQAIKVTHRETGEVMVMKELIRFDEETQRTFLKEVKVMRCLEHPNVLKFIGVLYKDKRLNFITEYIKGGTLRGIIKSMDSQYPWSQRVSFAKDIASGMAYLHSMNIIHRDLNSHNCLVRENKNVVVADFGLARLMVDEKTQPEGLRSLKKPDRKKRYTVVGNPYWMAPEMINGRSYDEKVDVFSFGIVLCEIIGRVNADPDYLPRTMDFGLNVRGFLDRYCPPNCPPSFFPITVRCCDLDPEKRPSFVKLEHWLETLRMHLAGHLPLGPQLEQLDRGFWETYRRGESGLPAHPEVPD
Chain of Cyclin-dependent kinase 5/CDK5 activator 1 (Homo sapiens) (Q00535 whole entry, the tested form may be a part): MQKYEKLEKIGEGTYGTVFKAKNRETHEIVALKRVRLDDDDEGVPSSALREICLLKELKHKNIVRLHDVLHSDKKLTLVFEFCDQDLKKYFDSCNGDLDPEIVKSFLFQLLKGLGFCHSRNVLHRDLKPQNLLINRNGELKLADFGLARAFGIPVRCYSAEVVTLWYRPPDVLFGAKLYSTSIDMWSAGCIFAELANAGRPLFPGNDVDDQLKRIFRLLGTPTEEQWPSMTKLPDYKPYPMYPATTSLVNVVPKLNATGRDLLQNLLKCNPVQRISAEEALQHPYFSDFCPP
Chain of Cyclin-dependent kinase 5/CDK5 activator 1 (Homo sapiens) (Q15078 99-307 partner limits assumed): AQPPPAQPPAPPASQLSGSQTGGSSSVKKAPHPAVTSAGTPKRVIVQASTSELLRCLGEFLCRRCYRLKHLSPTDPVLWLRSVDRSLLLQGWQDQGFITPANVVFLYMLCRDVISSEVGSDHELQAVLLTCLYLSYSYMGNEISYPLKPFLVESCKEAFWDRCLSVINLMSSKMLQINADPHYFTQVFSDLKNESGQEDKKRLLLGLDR
Chain of RAF proto-oncogene serine/threonine-protein kinase (Homo sapiens) (P04049 whole entry): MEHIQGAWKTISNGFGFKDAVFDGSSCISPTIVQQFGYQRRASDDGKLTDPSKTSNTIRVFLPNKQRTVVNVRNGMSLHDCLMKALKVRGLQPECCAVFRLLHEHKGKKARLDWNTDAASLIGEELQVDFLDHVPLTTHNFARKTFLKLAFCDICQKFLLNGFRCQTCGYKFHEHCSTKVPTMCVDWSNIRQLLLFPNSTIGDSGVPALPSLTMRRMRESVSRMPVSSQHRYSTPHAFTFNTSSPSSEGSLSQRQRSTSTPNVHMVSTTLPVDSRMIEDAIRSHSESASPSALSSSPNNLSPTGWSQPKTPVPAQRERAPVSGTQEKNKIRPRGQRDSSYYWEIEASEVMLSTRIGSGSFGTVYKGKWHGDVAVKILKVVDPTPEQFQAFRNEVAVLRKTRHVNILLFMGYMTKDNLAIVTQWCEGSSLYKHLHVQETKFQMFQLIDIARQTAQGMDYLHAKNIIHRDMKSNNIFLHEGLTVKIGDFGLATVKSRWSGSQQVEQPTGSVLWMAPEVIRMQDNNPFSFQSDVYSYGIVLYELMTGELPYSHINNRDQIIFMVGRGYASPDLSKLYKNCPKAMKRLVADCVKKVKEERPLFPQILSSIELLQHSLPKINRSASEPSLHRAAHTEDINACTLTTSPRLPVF
Chain of Protein-tyrosine kinase 2-beta (Homo sapiens) (Q14289 whole entry, looked up): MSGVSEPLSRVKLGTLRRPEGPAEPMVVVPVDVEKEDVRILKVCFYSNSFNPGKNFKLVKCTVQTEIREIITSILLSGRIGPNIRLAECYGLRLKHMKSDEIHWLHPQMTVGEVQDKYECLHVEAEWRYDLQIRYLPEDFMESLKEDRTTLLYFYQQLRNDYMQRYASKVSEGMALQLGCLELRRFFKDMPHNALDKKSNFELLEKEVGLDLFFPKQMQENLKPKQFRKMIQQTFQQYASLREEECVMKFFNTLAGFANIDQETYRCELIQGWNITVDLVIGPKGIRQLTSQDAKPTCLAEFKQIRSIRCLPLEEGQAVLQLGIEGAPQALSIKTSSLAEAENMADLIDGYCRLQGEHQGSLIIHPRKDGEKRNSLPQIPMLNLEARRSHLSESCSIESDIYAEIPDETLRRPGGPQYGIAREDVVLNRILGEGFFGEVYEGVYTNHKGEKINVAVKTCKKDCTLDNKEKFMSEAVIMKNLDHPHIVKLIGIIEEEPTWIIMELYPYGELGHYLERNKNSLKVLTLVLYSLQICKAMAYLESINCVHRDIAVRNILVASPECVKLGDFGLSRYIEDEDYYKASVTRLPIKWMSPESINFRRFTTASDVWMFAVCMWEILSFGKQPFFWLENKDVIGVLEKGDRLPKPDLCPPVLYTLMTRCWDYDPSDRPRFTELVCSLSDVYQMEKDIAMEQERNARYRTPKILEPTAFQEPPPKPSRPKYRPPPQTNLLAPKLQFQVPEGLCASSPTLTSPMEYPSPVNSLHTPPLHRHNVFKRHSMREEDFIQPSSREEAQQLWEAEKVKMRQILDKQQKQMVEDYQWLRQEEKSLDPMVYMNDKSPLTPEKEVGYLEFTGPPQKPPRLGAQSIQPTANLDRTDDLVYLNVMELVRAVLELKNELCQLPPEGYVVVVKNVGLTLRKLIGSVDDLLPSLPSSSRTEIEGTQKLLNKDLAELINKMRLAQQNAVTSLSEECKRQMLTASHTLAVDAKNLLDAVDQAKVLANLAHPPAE

| IC50 (cells) [nM] | inhibition [1] [%] | residual activity [2] [%] | residual activity [3] [%] | residual activity [4] [%] | inhibition [5] [%] | residual activity [6] [%] | residual activity [7] [%] | residual activity [8] [%] | residual activity [9] [%] | residual activity [10] [%] | residual activity [11] [%] | residual activity [12] [%] | residual activity [13] [%] | residual activity [14] [%] | SMILES |
| --- | --- | --- | --- | --- | --- | --- | --- | --- | --- | --- | --- | --- | --- | --- | --- |
| 500 | 0 | 94 | 95 | 78 | 3 | 75 | 7 | 90 | 10 | 45 | 0 | 98 | 10 | 0 | Cc1ccc2cc(-c3n[nH]c4ccc(NC5CCN(Cc6ccccc6)CC5)cc34)[nH]c2c1 |
| 20 | 1 | 42 | 56 | 44 | 0 | 35 | 0 | 90 | -1 | 43 | 2 | 37 | 8 | 2 | Cc1ccc2cc(-c3n[nH]c4ccc(NC5CCNC5)cc34)[nH]c2c1 (stereo not given) |

From ChEMBL document CHEMBL1681705, “Optimisation of ITK inhibitors through successive iterative design cycles” (Bioorg Med Chem Lett, 2011)
